Drawing on PubChem BioAssay AID540295 (The Scripps Research Institute Molecular Screening Center, 2011), this text covers inhibition for 59 compounds.

The campaign covered roughly 360,000 compounds. About 1,700 (0.47%) were called active. The sample holds actives, similar compounds and a random draw of the others, so the mix is not that of the screen.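 The calls were made as follows: active = inhibition above its plate's cutoff, the mean of tested wells on that plate plus 3 SD (cut at about 29% in these data); inactive = the rest.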

Chain of Melanocortin receptor 4 (Homo sapiens) (P32245 whole entry, looked up): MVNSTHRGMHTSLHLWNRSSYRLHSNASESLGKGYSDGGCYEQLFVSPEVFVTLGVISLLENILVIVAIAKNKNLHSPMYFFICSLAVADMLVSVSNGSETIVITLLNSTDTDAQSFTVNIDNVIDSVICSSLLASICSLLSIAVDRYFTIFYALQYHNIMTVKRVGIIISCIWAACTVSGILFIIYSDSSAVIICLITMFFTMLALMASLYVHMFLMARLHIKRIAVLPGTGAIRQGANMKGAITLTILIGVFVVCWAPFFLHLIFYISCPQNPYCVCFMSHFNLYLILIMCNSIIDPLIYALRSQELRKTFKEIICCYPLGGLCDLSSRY

For the assay, the target named is Melanocortin receptor 4 (Homo sapiens) (UniProt P32245). As to the kind of experiment: blockers of MC4R Gs-cAMP response – cell-based, TR-FRET, antagonist arm of biased-ligand search, primary screen (AID 540295).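 Also: 0% = Melanotan II alone and 100% = Melanotan II plus saturating MCL0020.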 Particulars: MC4R-expressing cells, MTII-stimulated cAMP, LANCE TR-FRET; at 6.5 µM; active compounds read high. Put shortly: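 Material: U2OS-MC4R stable cell line | Reagent: Melanotan II challenge after compound preincubation | Doses: One concentration, 6.5 µM nominal | Incubation: 30-min compound preincubation, 1-h Melanotan II challenge, 1-h detection, room temperature | Signal: TR-FRET cAMP assay | Replicates: One well per compound, no replicates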
As to `c1ccc(-n2cccc2)c(N2CCCCC2)c1`, the inhibition was 4.15% (inactive).
In the case of `CN(C)c1ccc(C2Nc3ccccc3C(=O)N2NS(=O)(=O)c2ccccc2)cc1` (centres undefined), the inhibition is -6.61% (inactive).
For `Cc1c(CNCCc2ccccc2)c(C(=O)O)c(C)n1-c1ccccc1`, the inhibition is 11.5% (inactive).
Regarding `O=C(CSc1nc2ccc(Nc3nc(N4CCOCC4)nc(N4CCOCC4)n3)cc2s1)NCc1ccco1`, the inhibition was 29.5% (active).
The figure for `COc1ccc(Nc2ncc(F)c(N3CCOCC3)n2)cc1` is -0.86% (inactive); for `COc1cc(OC)cc(-c2sc3ccc(OC)cc3c2-c2ccc3cc[nH]c3c2)c1` it is 13% (inactive); for `COc1cccc(OC)c1C(=O)Nc1c(C(=O)N2CCN(c3ccccn3)CC2)oc2ccccc12` it is 36.6% (active).
Regarding `CCCCCOC(=O)C1=C(C)Nc2nnnn2C1c1ccc(OC)c(OC)c1OC` (centres undefined), the inhibition was 12.4% (inactive).
`Cn1c(=O)c2c(nc(N3CCCCCC3)n2CC(O)COc2ccc(Cl)cc2)n(C)c1=O` (centres undefined): the inhibition was 19.6% (inactive).
Take `CCCCC1N2CC3([N+](=O)[O-])CN1CC([N+](=O)[O-])(C2)C3(C)C` (centres undefined): the inhibition was 1.22% (inactive).
`O=C(Nc1cc(C(F)(F)F)ccc1Cl)c1cc2nc3c(c(C(F)(F)F)n2n1)CCCC3`: the inhibition is 2.12% (inactive).
Turning to `Cc1ccc(NC(=O)COC(=O)CNC(=O)c2ccc(Cl)cc2Cl)cc1S(=O)(=O)N1CCOCC1`, the inhibition was 31.4% (active).
Consider `O=C(CCNC(=O)C1CCN(S(=O)(=O)c2ccccc2)CC1)NC1CC1`, for which the inhibition was 8.45% (inactive).
Regarding `O=C(O)c1n[nH]nc1-c1ccccc1`, the inhibition is 3.02% (inactive).
Regarding `CC1(C(=O)N/N=C/c2cc3c(cc2Br)OCO3)CC1(Br)Br` (centres undefined), the inhibition was 19.5% (inactive).
The figure for `COc1ccc(CCNC(=O)CSCc2ccc(Br)cc2)cc1OC` is 1.08% (inactive); for `O=[N+]([O-])/C=C/c1ccc2c(ccn2Cc2ccccc2)c1` it is 46.2% (active).
In the case of `Cc1ccc2c(cnn2C(=O)CCC(=O)NC2CCCC2)c1`, the inhibition was -3.58% (inactive).
`O=C(Nc1nnc(Cc2ccc(Cl)cc2)s1)c1ccncc1`: the inhibition is 11.2% (inactive).
Turning to `Cc1cccc(-c2cnc(C(O)c3ccc4ccccc4c3)[nH]2)c1` (centres undefined), the inhibition is 5.06% (inactive).
Regarding `CC(=O)CSc1nc(CCc2ccccc2)c(C#N)c(=O)[nH]1`, the inhibition was 7.06% (inactive).
The value for `COc1ccc(NC(=O)C2Cc3c(-c4ccc5c(c4)OCO5)ccnc3O2)cn1` (centres undefined) was -23.9% (inactive); that for `Cc1ccc(OCC(=O)Nc2ccc(NC(=O)c3cccs3)cc2)c(C)c1` was 29.7% (active).
With `COc1ccccc1-c1nnc(NC(=O)c2cccc(N3C(=O)CCC3=O)c2)o1`, the inhibition is 17.9% (inactive).
`O=C(Nc1nnc(Cc2ccc(Cl)cc2)s1)c1cccnc1`: the inhibition is 33.8% (active).
On to `COc1ccc(NS(=O)(=O)c2ccc(N3CCOCC3)c(NC(=O)/C=C/C(=O)O)c2)cc1`, for which the inhibition was 0.91% (inactive).
`CCOC(=O)c1c(NC(=O)CCl)sc(C(=O)N(CC)CC)c1C`: the inhibition is 32.6% (active).
For the compound `CN(C)/C(CN1CCCCC1)=C1\N=C(c2ccccc2)OC1=O`, the inhibition is 7.27% (inactive).
Regarding `COc1ccc2c(c1)c1nc3n(c(=O)c1n2CC(=O)Nc1ccccc1)CCS3`, the inhibition was -10.3% (inactive).
On to `CCc1nnc(NC(=O)[C@@H](NC(=O)c2cccc(C)c2)C(C)C)s1`, for which the inhibition is 2.22% (inactive).
In the case of `Cc1ccc(OCC(=O)Nc2ccc(N3CCN(C(=O)c4ccco4)CC3)cc2)c(C)c1`, the inhibition was 12.1% (inactive).
Take `COc1ccc(C(C)C)cc1S(=O)(=O)Nc1ncn[nH]1`: the inhibition is 32.9% (active).
As to `CCCNc1ncnc2sc(C)c(C)c12`, the inhibition was -9.19% (inactive).
With `Cc1ccc(S(=O)(=O)N(C)CC(=O)OCC(=O)N2CC(=O)Nc3ccccc32)cc1`, the inhibition was 33.9% (active).
The value for `O=C(Nc1nn(Cc2ccccc2F)cc1Br)c1cccs1` was 11.3% (inactive); that for `CC(Sc1ccc(S(=O)(=O)N2CCN(C)CC2)cn1)C(=O)NC1CCCC(C)C1C` (centres undefined) was -2.08% (inactive); that for `COC(=O)c1ccc(Sc2ccc(F)cc2)c(N)c1` was -11.2% (inactive).
On to `Cc1cc(-c2csc(N)n2)c(C)n1-c1ccccc1`, for which the inhibition was 4% (inactive).
As for `COc1ccccc1C(=O)NC(CCSC)C(=O)NNC(=O)c1csc(N2CCOCC2)n1` (centres undefined), the inhibition was 14.9% (inactive).
`CC1(C)C(c2cccs2)=[N+]([O-])C2(CCCCC2=O)N1O` (centres undefined): the inhibition is 29.8% (active).
Consider `Cc1c(CCC(=O)O)c(=O)oc2c(C)c(OCc3ccccc3Cl)ccc12`, for which the inhibition was 17.1% (inactive).
Take `CCOC(=O)N1CCN(Cc2nnc(-c3ccccc3Cl)o2)CC1`: the inhibition was 2.09% (inactive).
With `O=C1CCC([N+](=O)[O-])C(c2ccccc2Br)N1` (centres undefined), the inhibition was 25.1% (inactive).
Turning to `COC(=O)c1c(NC(=O)CCN2CCOCC2)sc2c1CCCC2`, the inhibition was -12.7% (inactive).
As for `Cc1ccc(S(=O)(=O)N2CCC(C(=O)OCC(=O)N3CC(=O)Nc4ccccc43)CC2)cc1`, the inhibition was 20.2% (inactive).
`Cc1ccccc1-n1nnnc1SCCCC(=O)c1ccc(F)cc1`: the inhibition is 0.07% (inactive).
In the case of `O=C(Nc1ccccc1F)c1cc(S(=O)(=O)N2CCCCC2)cs1`, the inhibition was 3.77% (inactive).
`C=Cn1c(C(=O)O)ccc1-c1ccc(OC)cc1`: the inhibition is 28.8% (active).
Consider `COc1cccc(NC(=O)c2ccccc2N(Cc2ccccc2)S(C)(=O)=O)c1`, for which the inhibition is 4.09% (inactive).
The figure for `COc1ccc(CCNC(=O)COC(=O)c2cnc(Cl)c(Cl)c2)cc1` is 39.7% (active); for `O=C(N/N=C\c1ccc(-c2ccc(Cl)c(Cl)c2)o1)C(=O)N1CCCC1` it is 4.11% (inactive).
The value for `Cc1ccc(NC(=O)CCCNC(=O)c2ccc(Cl)cc2)cc1S(=O)(=O)N1CCOCC1` was -7.04% (inactive); that for `Cn1nc(C(F)(F)F)cc1C(=O)O` was -0.27% (inactive).
The value for `CN(C)S(=O)(=O)c1ccc(NC(=O)COC(=O)Cn2[nH]c(=O)c3ccccc3c2=O)cc1` was 9.38% (inactive); that for `COc1ccc(C(=O)OCC(=O)NCC2CCCO2)cc1[N+](=O)[O-]` (centres undefined) was 1.35% (inactive).
For the compound `COc1ccc(Cl)cc1-c1cc(C(=O)Nc2cc(OC)c(OC)c(OC)c2)[nH]n1`, the inhibition is 29.8% (active).
Consider `Cc1ccc(S(=O)(=O)N(C)CC(=O)OCC(=O)Nc2ccccc2)cc1`, for which the inhibition is 34.1% (active).
The value for `CN(C)C(CNC(=O)c1cccc(C#N)c1)c1ccco1` (centres undefined) was 0.76% (inactive); that for `COC(=O)C[C@H]1C[C@@H]2c3cc(N(C)C)ccc3O[C@@H]2[C@H](CO)O1` was 13% (inactive).
